The target in assay [1] is T1, Kinesin-like protein KIF11 (Homo sapiens, UniProt P52732).
T1 sequence (P52732 whole entry): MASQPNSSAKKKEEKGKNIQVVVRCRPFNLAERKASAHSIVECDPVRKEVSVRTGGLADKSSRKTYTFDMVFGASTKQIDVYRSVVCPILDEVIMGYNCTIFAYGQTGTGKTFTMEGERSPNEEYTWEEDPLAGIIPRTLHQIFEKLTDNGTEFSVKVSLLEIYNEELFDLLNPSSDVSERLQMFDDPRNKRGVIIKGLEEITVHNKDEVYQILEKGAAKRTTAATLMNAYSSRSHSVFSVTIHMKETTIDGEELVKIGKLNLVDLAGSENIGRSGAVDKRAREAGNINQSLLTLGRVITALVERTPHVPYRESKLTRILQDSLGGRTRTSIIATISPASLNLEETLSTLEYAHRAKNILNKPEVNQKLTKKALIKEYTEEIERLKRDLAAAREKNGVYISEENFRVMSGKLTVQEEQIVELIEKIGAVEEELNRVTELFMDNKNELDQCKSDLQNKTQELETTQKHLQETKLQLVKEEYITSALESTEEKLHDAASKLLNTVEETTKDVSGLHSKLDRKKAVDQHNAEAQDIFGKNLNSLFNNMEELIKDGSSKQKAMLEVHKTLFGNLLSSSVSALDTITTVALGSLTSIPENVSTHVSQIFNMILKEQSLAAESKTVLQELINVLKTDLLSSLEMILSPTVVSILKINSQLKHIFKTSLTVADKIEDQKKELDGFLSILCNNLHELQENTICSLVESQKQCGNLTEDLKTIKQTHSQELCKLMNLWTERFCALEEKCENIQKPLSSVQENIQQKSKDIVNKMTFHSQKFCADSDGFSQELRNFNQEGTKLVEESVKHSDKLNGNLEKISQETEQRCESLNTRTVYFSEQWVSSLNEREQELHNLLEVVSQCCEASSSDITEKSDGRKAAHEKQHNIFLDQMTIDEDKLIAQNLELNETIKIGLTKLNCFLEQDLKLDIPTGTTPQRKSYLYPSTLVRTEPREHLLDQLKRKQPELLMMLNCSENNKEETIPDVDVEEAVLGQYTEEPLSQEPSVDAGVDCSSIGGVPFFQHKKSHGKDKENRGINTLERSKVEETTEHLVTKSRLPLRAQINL
Description: Inhibition of untagged human Eg5 microtubule-stimulated ATPase activity.

The target of assay [2] is T2, Kinesin-like protein KIF11 (Homo sapiens) (UniProt P52732).
T2 sequence (whole entry): T1 sequence (P52732 whole entry)
Description: Binding affinity to Eg5 at 2 mM by crystallography.

The subject of assay [3] is P388. The assay is described as follows: Upregulation of P-glycoprotein mRNA expression in mouse P388 cells. In kind it is functional.
For assay [4], the system named is LLC-PK1. The assay is described as follows: Ratio of GI50 for pig L-MDR1 cells overexpressing human P-glycoprotein to GI50 for pig LLC-PK1 cells. In kind it is functional, Sus scrofa. The gist of the method: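 MDR ratio is the GI50 in L-MDR1 cells (Pgp-overexpressing) divided by the GI50 in parental LLC-PK1 cells. Each GI50 came from growth inhibition run at least in triplicate, with 8 wells per concentration, fitted by a four-parameter sigmoidal model.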

Assay [5] deals with P388. Description: Ratio of inhibition of growth in P-glycoprotein overexpressing mouse P388 cells to inhibition of growth in mouse P388. In kind it is functional.
Assay [6] concerns LLC-PK1. The assay is described as follows: Upregulation of P-glycoprotein mRNA expression in pig LLC-PK1 cells. The class given is functional, Sus scrofa.
Assay [7] can be described thus: Growth inhibition of dog MDCK2 cells in presence of P-glycoprotein inhibitor LY335979. In kind it is functional. The following applies: Canis lupus familiaris, MDCK-II. The essentials:
(§1)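 Parental lines (MDCKII, LLC-PK1) and matched Pgp-overexpressing lines (MDCKII-MDR1, about 500-fold Pgp; L-MDR1, about 25000-fold Pgp) were tested with and without the Pgp inhibitor LY335979. Each experiment was run at least in triplicate, with 8 wells per concentration. GI50 came from a nonlinear four-parameter sigmoidal concentration-response fit.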

Assay [8] in a line: Growth inhibition of pig L-MDR1 cells overexpressing human P-glycoprotein in presence of P-glycoprotein inhibitor LY335979. The class given is functional. Particulars: Sus scrofa. The essentials:
as §1

Assay [9] deals with LLC-PK1. The assay is described as follows: Growth inhibition of pig LLC-PK1 cells. The following applies: Sus scrofa. The class given is functional. The essentials:
as §1

Assay [10] deals with MDCK-II. The assay is described as follows: Ratio of GI50 for dog MDCK2-MDR1 cells overexpressing human P-glycoprotein to GI50 for dog MDCK2 cells. The class given is functional, Canis lupus familiaris.
The target of assay [11] is T1, Kinesin-like protein KIF11. The assay is described as follows: Inhibition of untagged human Eg5 basal ATPase activity. The following applies: read-out: Ki(app).
Assay [12] is described as follows: Growth inhibition of pig L-MDR1 cells overexpressing human P-glycoprotein. In kind it is functional. Particulars: Sus scrofa. The essentials:
as §1

Assay [13] in a line: Growth inhibition of dog MDCK2 cells. In kind it is functional. Particulars: Canis lupus familiaris, MDCK-II. The essentials: as §1
The nature of assay [14]: Growth inhibition of dog MDCK2-MDR1 cells overexpressing human P-glycoprotein in presence of P-glycoprotein inhibitor LY335979. In kind it is functional. The following applies: Canis lupus familiaris, MDCK-II. The essentials: as §1
The nature of assay [15]: Growth inhibition of dog MDCK2-MDR1 cells overexpressing human P-glycoprotein. In kind it is functional. The following applies: Canis lupus familiaris, MDCK-II. The gist of the method: as §1
Assay [16] deals with LLC-PK1. The assay is described as follows: Growth inhibition of pig LLC-PK1 cells in presence of P-glycoprotein inhibitor LY335979. The class given is functional. The following applies: Sus scrofa. The essentials:
as §1

For assay [17], the system named is KB 3-1. The assay is described as follows: Ratio of inhibition of growth in P-glycoprotein overexpressing […] inhibition of growth in human KB-3-1 cells. The class given is functional.
A short description of assay [18]: Ratio of inhibition of growth in P-glycoprotein overexpressing human A2780-AD10 cells to inhibition of growth in human A2780. The class given is functional, A2780 ADR.
Assay [19] is described as follows: Upregulation of P-glycoprotein mRNA expression in dog MDCK2 cells. In kind it is functional, cell-based. Particulars: Canis lupus familiaris; MDCK-II.
The target of assay [20] is T2, Kinesin-like protein KIF11 (Homo sapiens). Description: Inhibition of untagged human Eg5 microtubule-stimulated ATPase activity.
For assay [21] the target is unchanged. Description: Inhibition of untagged human Eg5 basal ATPase activity.

Activity calls are given as the source filed them. No cut-off for these calls is given here. Bounds are passed on as bounds.

In [1], `CCC(C)C(SC[C@H](N)C(=O)O)(c1ccccc1)c1ccccc1` (mixture of isomers) came in with a half-inhibitory concentration (IC50) of 0.549 µM. The outcome in assay [2] was Active.
As to `CCOC(=O)C1=C(C)NC(=S)N[C@H]1c1cccc(O)c1` [S-MENASTROL], the “fold change (FC)” value was determined as 20000 in assay [3] and 25000 in assay [6]. Also, the Ratio in [4] and in assay [5] was 1 in each case.
On to `N[C@@H](CSC(c1ccccc1)(c1ccccc1)c1ccc(Cl)cc1)C(=O)O`, for which the 50% growth inhibitory concentration (GI50) in assay [7] was determined as 0.33 µM; in assay [8], 1.61 µM; in assay [9] it was 2.11 µM; in assay [12], 6.21 µM; in assay [13] it was 0.28 µM; in [14], 0.27 µM. In addition, the results for the GI50 in [15] and in assay [16] were 0.56 µM and 2.45 µM, respectively. In addition, the IC50 in assay [1] was determined as 0.0533 µM. Also, the RatioGI50 in assay [4] was 2.9; in assay [10] it was 2. The outcome in [2] was Active. Also, in [11], the Ki was less than 0.05 µM.
As to `CN1CC[C@H](N(C)C(=O)N2CC(c3cc(F)ccc3F)=C[C@@]2(CO)c2ccccc2)[C@H](F)C1`, the Ratio in assay [17] was 4.5.
Regarding `CCCCN1C(=O)[C@@H]2Cc3c([nH]c4ccccc34)[C@@H](c3cccc(O)c3)N2C1=O`, the Ratio in assay [18] turned out to be 2.4.
Regarding `N[C@@H](CSC(c1ccccc1)(c1ccccc1)c1ccc(I)cc1)C(=O)O`, the GI50 was found to be 0.11 µM in assay [7]; 0.61 µM in assay [8]; 0.33 µM in assay [9]; 9.17 µM in [12]; 0.1 µM in assay [13]; 0.18 µM in assay [14]. Also, the GI50 in assay [15] was 0.33 µM; in [16], 0.44 µM. In addition, the midpoint of inhibition in assay [1], the IC50, lay at 0.0193 µM. Besides, the results for the RatioGI50 in [4] and in assay [10] were 27.6 and 3.4, respectively. In addition, the Ki in assay [11] was less than 0.05 µM.
For the molecule `NCCSC(c1ccccc1)(c1ccccc1)c1ccccc1`, the 50% growth inhibitory concentration (GI50) in assay [7] came to 0.85 µM; in [8], 4.81 µM; in assay [9], 3.29 µM; in assay [12], 4.83 µM; in assay [13], 0.74 µM; in [14], 0.61 µM. The GI50 in [15] was determined as 0.57 µM; in assay [16], 3.88 µM. Besides, the IC50 in assay [1] was determined as 0.396 µM. Further, the results for the RatioGI50 in assay [4] and in assay [10] were 1.5 and 0.8, respectively. For the same molecule, the fold change (FC) is 500 in [19] and 25000 in assay [6]. In addition, the Ki in [11] was 0.156 µM.
As for `Cc1ccc(C(SC[C@H](N)C(=O)O)(c2ccccc2)c2ccccc2)cc1`, the GI50 in assay [7] is 0.08 µM; in assay [8], 0.49 µM; in assay [9], 1.05 µM; in assay [12], 3.83 µM; in assay [13], 0.09 µM; in assay [14], 0.12 µM. Moreover, the GI50 in [15] came to 0.35 µM; in [16], 1.18 µM. Moreover, the half-inhibitory concentration (IC50) in assay [1] came to 0.0617 µM. For the same molecule, the results for the RatioGI50 in assay [4] and in assay [10] were 3.7 and 3.8, respectively. Besides, the Ki in assay [11] is less than 0.05 µM.
`CC(C)c1ccc(C(SC[C@H](N)C(=O)O)(c2ccccc2)c2ccccc2)cc1`: the 50% growth inhibitory concentration (GI50) in assay [7] stood at 0.84 µM; in assay [8] it was 1.05 µM; in [9], 1.05 µM; in [12] it was 36.7 µM; in [13], 0.78 µM; in assay [14], 0.88 µM. Also, the concentration for 50% growth inhibition (GI50) stood at 2.75 µM in assay [15] and 1.51 µM in assay [16]. Besides, the half-maximal inhibitory concentration (IC50) in assay [1] worked out at 0.144 µM. Moreover, the RatioGI50 in assay [4] is 34.8; in assay [10], 3.5. The Ki in assay [11] was less than 0.05 µM.
For `CN(C)[C@@H](CSC(c1ccccc1)(c1ccccc1)c1ccccc1)C(=O)O`, the inhibition entry in assay [20] and in assay [21] was “inactive” in each case.

The values above are taken from ChEMBL document CHEMBL1687930 (J Med Chem, 2011).
